Reference: ChEMBL document CHEMBL1154413, “In vitro activities of different inhibitors of bacterial transcription against Staphylococcus epidermidis biofilm” (Antimicrob Agents Chemother, 2007)
Converted amounts (≈) assume the structure as drawn. The source made the active and inactive calls. The calls are words filed in the database; no cut-off is given here.

Tests used:
[1] = test system: Staphylococcus epidermidis; assay: Inhibition of Staphylococcus epidermidis biofilm formation assessed as reduction of >2 log 10 bacterial count in biofilm after 24 hrs; format: functional, organism-based
In short: (§1)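 S. epidermidis RP62A biofilms grown 24 h at 37°C from 10^7 CFU/ml in MHB in polystyrene microtiter wells, rinsed, then exposed 24 h at 37°C without shaking to compound in MHB (1× to 16× MIC). Washed, lysed with DMSO, bacterial ATP read by luciferase/luciferin bioluminescence, converted to log10 CFU/well via calibration against plate counts; reduction versus unchallenged biofilm. Triplicate.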

[2] = test system: Staphylococcus epidermidis; assay: Inhibition of Staphylococcus epidermidis biofilm formation assessed as log 10 reduction of bacterial count in biofilm at 0.025 ug/ml per well after 24 hrs; format: functional; in short: as §1
[3] = test system: Staphylococcus epidermidis; assay: Ratio of MBC for Staphylococcus epidermidis to MIC for Staphylococcus epidermidis; format: functional
In short: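 MBC obtained by extending the CLSI MIC assay (MHB, 5 × 10^5 CFU/ml, 37°C, 24 h): well portions serially diluted, spotted on MHB agar, incubated 37°C, read at 24 h as lowest concentration giving 0.1% survival. Triplicate.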

[4] = Inhibition of Staphylococcus epidermidis RNA polymerase mediated transcription
In short: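 Transcription measured on toluene-permeabilized S. epidermidis cells, endogenous DNA as template; [5-3H]UTP incorporation read out, concentration giving 50% inhibition calculated. Triplicate.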

[5] = test system: Staphylococcus epidermidis; assay: Antimicrobial activity against Staphylococcus epidermidis; format: functional
In short: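 S. epidermidis RP62A; broth microdilution per CLSI in Mueller-Hinton broth, inoculum 5 × 10^5 CFU/ml, 37°C for 24 h before reading. Triplicate.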

[6] = test system: Staphylococcus epidermidis; assay: Inhibition of Staphylococcus epidermidis biofilm formation assessed as log 10 reduction of bacterial count in biofilm at 4 times MIC per well after 24 hrs; format: functional; in short: as §1

IC50 [4]	MIC [5]	SMILES	Activity [1]	Activity [2]	Ratio [3]	MBC [5]	Activity [6]
0.07 µg/mL (≈ 0.0891 µM)	0.012 µg/mL (≈ 0.0153 µM)	CO[C@H]1/C=C/O[C@@]2(C)Oc3c(C)c(O)c4c(O)c(c5c(nc6cc(C)ccn65)c4c3C2=O)NC(=O)/C(C)=C\C=C\[C@H](C)[C@H](O)[C@@H](C)[C@@H](O)[C@@H](C)[C@H](OC(C)=O)[C@@H]1C [RIFAXIMIN]	inactive	1.5	2	0.025 µg/mL (≈ 0.0318 µM)	
4.2 µg/mL (≈ 15 µM)	100 µg/mL (≈ 357 µM)	O/N=C(\Nc1ccccc1)c1cccc(C(F)(F)F)c1			1	100 µg/mL (≈ 357 µM)	3
0.5 µg/mL (≈ 1.34 µM)	6.25 µg/mL (≈ 16.8 µM)	CCOC(=O)c1c(NC(=O)Nc2ccccc2)sc2c1CCCCCC2	inactive		>18	> 100 µg/mL	
0.04 µg/mL (≈ 0.0486 µM)	0.006 µg/mL (≈ 0.00729 µM)	CO[C@H]1/C=C/O[C@@]2(C)Oc3c(C)c(O)c4c(O)c(c(/C=N/N5CCN(C)CC5)c(O)c4c3C2=O)NC(=O)/C(C)=C\C=C\[C@H](C)[C@H](O)[C@@H](C)[C@@H](O)[C@@H](C)[C@H](OC(C)=O)[C@@H]1C [RIFAMPIN]	inactive		1	0.006 µg/mL (≈ 0.00729 µM)	
2.5 µg/mL (≈ 6.73 µM)	12.5 µg/mL (≈ 33.7 µM)	C=CCN1C(=O)/C(=C/c2ccc(-c3cccc(C(=O)O)c3)o2)SC1=S	inactive		2	25 µg/mL (≈ 67.3 µM)	1.8
0.08 µg/mL (≈ 0.0912 µM)	0.012 µg/mL (≈ 0.0137 µM)	CO[C@H]1/C=C/O[C@@]2(C)Oc3c(C)c(O)c4c(O)c(c(/C=N/N5CCN(C6CCCC6)CC5)c(O)c4c3C2=O)NC(=O)/C(C)=C\C=C\[C@H](C)[C@H](O)[C@@H](C)[C@@H](O)[C@@H](C)[C@H](OC(C)=O)[C@@H]1C [RIFAPENTINE]	inactive	1.5	2	0.025 µg/mL (≈ 0.0285 µM)	
> 100 µg/mL	12.5 µg/mL (≈ 58.3 µM)	CC(=O)Nc1c2sscc-2[nH]c1=O [HOLOMYCIN]	inactive		4	50 µg/mL (≈ 233 µM)	
2.3 µg/mL (≈ 6.59 µM)	25 µg/mL (≈ 71.6 µM)	O/N=C(\Nc1cccc(Cl)c1)c1ccc(Cl)c(C(F)(F)F)c1			1	25 µg/mL (≈ 71.6 µM)	3

SMILES	IC50 [4]	MIC [5]	Activity [1]	Activity [2]	Ratio [3]	MBC [5]	Activity [6]
CNC(=O)[C@@H](C)[C@H]1C(=O)/C(=C(O)/C=C/C(C)=C/[C@@H](C)[C@H]2O[C@@]3(C)O[C@H](C=C[C@@]34CO4)[C@@H]2C)C(=O)N1[C@@H]1CC[C@H](O)[C@H](C)O1 [STREPTOLYDIGIN]	2.3 µg/mL (≈ 3.83 µM)	50 µg/mL (≈ 83.2 µM)	inactive		2	100 µg/mL (≈ 166 µM)	
CC(=O)Nc1c2sscc-2n(C)c1=O [THIOLUTIN]	> 100 µg/mL	6.25 µg/mL (≈ 27.4 µM)	inactive		2	12.5 µg/mL (≈ 54.8 µM)	
